CHRM5 agonist = agonists of human muscarinic M5 receptor (CHRM5); P08912; CHO-K1 hM5 cells, Fluo-8 calcium fluorescence; 0% DMSO wells, 100% maximal acetylcholine response; activation, % at 3 µM; actives 0.19% (n = 360,000);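 active = activation above the run's mean over test compounds plus 3 SD, cut at about 23% in these data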;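 also: signal is peak over basal fluorescence ratio across the kinetic read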
M4 antag = CHRM4 antagonism in calcium assay; CHO-hM4 cells, ACh EC80, Fluo-8 calcium fluorescence; inhibition, % at 3 µM; actives 0.73% (n = 360,000);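 active = inhibition above its plate's cutoff, the mean inhibition of sample wells plus 3 SD, cut at about 27% in these data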;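 also: 0% = acetylcholine EC80 with DMSO and 100% = DMSO without agonist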
CHRM5 PAM = positive allosteric modulators of human muscarinic M5 receptor; CHO-K1 hM5, Fluo-8 calcium, ACh EC20 PAM; 0% = ACh EC20, 100% = ACh EC100; actives 0.3% (n = 360,000); activation, % at 3 µM; AID 624038;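 active = activation above the run cutoff, the mean activation of all test compounds plus 3 SD, cut at about 18% in these data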
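Assay system: CHO-K1 hM5 cells / Incubation: Fluo-8 loading 80 min at 37 °C plus 30 min room temperature / Technique: Fluo-8 calcium dye fluorescence, kinetic read / Repeats: single replicate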
CHRM4 agonist = CHRM4 agonism in calcium assay | P08173 | CHO-K1 hM4/Gqi5, Fluo-8 calcium fluorescence; vehicle 0%, full acetylcholine response 100% | activation, % at 3 µM | actives 0.14% (n = 360,000) | AID 624127;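 active = activation above the run mean over all test wells plus 3 SD, cut at about 32% in these data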;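 also: peak over basal fluorescence ratio per well then scaled between controls; 0% = DMSO wells and 100% = acetylcholine at EC100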
CHRM5 antagonist = CHRM5 antagonism in calcium assay; actives 0.59% (n = 360,000); P08912; CHO-hM5 cells, Fluo-8 calcium fluorescence, ACh EC80; inhibition, % at 3 µM; AID 624040;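 active = inhibition above a per-plate cutoff, the mean of that plate's test compounds plus 3 SD, cut at about 27% in these data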;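 also: 0% = acetylcholine EC80 with DMSO and 100% = DMSO without agonist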
M4 PAM = CHRM4 positive allosteric modulation | P08173 | CHO-K1 hM4/Gqi5, Fluo-8 calcium fluorescence, ACh EC20; 0% = ACh EC20, 100% = maximal ACh | activation, % at 3 µM | actives 0.4% (n = 360,000);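 active = activation above its plate's cutoff, the mean activation of sample wells plus 3 SD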
* = called active by the depositor. Only some compounds are listed: those with a hit (about 1.9% of all), similar ones and a draw of the others.

SMILES	CHRM5 agonist	M4 antag	CHRM5 PAM	CHRM4 agonist	CHRM5 antagonist	M4 PAM
O=C(Nc1nc(-c2ccccc2)c(-c2ccccc2)o1)c1ccc(F)cc1	-1	-3	34*	2	9	3
CCOC(=O)C1=CNS(=O)(=O)NC1c1ccc(C(=O)OC)cc1 (stereo not drawn)	1	-2	1	-1	-6	-2
COCCCNC(=O)c1ccc2nc(Cc3ccc(OC)cc3)oc2c1	2	37*	-2	2	9	-15
COc1ccc(Cl)cc1NC(=O)C1CCN(S(C)(=O)=O)CC1	3	-2	-2	2	1	1
O=C(COc1ccc(-c2ccccc2)cc1)NNC(=O)Nc1ccc(F)cc1F	3	8	43*	0	19	0
CC(=O)c1ccc(S(=O)(=O)NCCC(=O)OCC(=O)N(Cc2ccccc2)C(C)(C)C)cc1	2	15	-8	6	-3	-1
CC(C)CNC(=O)COC(=O)C1c2ccccc2Oc2ccccc21	-3	-25	-1	3	-2	-6
O=C(NCc1ccccc1)C(=O)c1cn(CC(=O)N2CCOCC2)c2ccccc12	1	-3	4	2	1	1
S=c1[nH]nc(-c2ccncc2)n1/N=C/c1cn(-c2ccccc2)nc1-c1ccccc1	17	0	23*	12	5	9
O=[N+]([O-])c1ccc(CN2CCC(Cc3ccccc3)CC2)cc1	-8	8	-8	-2	5	-14
CN(CC/C=C1/c2ccccc2CSc2ccccc21)CCCO	-6	65*	-20	7	44*	-38
CCn1nc(C(=O)N2CCN(Cc3nc4ccccc4s3)CC2)c2ccccc2c1=O	7	35*	-36	22	20	-14
O=C(Cc1ccccn1)c1ccncc1	6	-2	6	1	8	4
C[C@H](CO)N1C[C@H](C)[C@@H](CN(C)S(=O)(=O)c2cccs2)Oc2ccc(NS(=O)(=O)c3cn(C)cn3)cc2C1=O	-2	9	0	1	13	-1
COc1ccc(N(CC(=O)Nc2c(C)n(C)n(-c3ccccc3)c2=O)S(=O)(=O)c2ccc(F)cc2)cc1	-1	-8	21*	4	11	22*
CC1(C)OC2CC3C4CCC5=CC(=O)C=CC5(C)C4(F)C(O)CC3(C)C2(C(=O)CO)O1 (stereo not drawn)	2	-7	3	0	-1	2
Cc1cc(C)c(OCC(=O)Nc2ccccc2N2CCOCC2)c(C)c1	28*	35*	5	32	21	-17
COc1cccc(C(NC(C)=O)c2nc(-c3ccoc3)cs2)c1 (stereo not drawn)	1	-4	0	1	3	1
Cc1c(C(=O)N2CCC(C)(C(=O)NS(=O)(=O)C3CC3)C2)oc2ccccc12 (stereo not drawn)	-1	-8	2	1	4	17*
Cc1scc(C(=O)NCc2ccco2)c1-c1ccccc1	-3	-6	4	0	-7	42*
CN(C)CCCn1c(SCc2c(Cl)cccc2Cl)nnc1-c1ccncc1	-1	15	5	4	-9	22*
CC(C)Nc1nc(NCCN2CCNC2=O)c2sccc2n1	-1	-9	-4	1	8	9
C=CCNC(=O)CC(=O)N/N=C/c1cccc(C)c1	0	11	-2	0	10	0
CC(C)(C)N(Cc1ccccc1)C(=O)COC(=O)CSc1ccc([N+](=O)[O-])cc1	0	-8	-6	10	2	2
O=C1NC(=Nc2cccnc2)S/C1=C/c1ccc(F)cc1	1	-19	6	2	2	16*
Nc1nc(N)c(Br)c(Nc2ccc(Cl)c(Cl)c2)n1	25*	-20	29*	4	0	23
CCOC(=O)/C(=C\C=C1/Sc2cc(OCC)c(OCC)cc2N1CC)C(C)=O	24*	12	-12	20	13	-5
